Several values for one entry are separate records, joined by “and”; a condition that tells them apart may be missing. Equal entries are not always repeated.
What was measured:
HT-29 = experiment: Cytotoxicity against human HT-29 cells after 72 hrs by XTT assay; assay type: functional, cell-based
Bos taurus [1] = species: Bos taurus; experiment: Inhibition of calf brain tubulin polymerization at 20 uM relative to control
Outline: (§1)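 Calf brain microtubule protein was purified by two cycles of temperature-dependent assembly/disassembly. Assay used 1.0 mg/mL MTP in 0.1 M MES, 1 mM EGTA, 1 mM MgCl2, 1 mM β-ME, 1.5 mM GTP, pH 6.7, with 4% DMSO. Ligand was preincubated 30 min at 20 °C, then 10 min on ice, and assembly started by shift from 4 °C to 37 °C. Turbidity was followed against a no-ligand control. Inhibition is percent of control, mean of at least three experiments.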

A549 = experiment: Cytotoxicity against human A549 cells after 72 hrs by XTT assay; assay type: functional, cell-based
HeLa = experiment: Cytotoxicity against human HeLa cells after 72 hrs by XTT assay; assay type: functional, cell-based
Outline: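 HeLa (1.5 × 10³/well), HT-29 (3 × 10³/well) or A-549 (5 × 10³/well) cells seeded in 100 µL and allowed to attach for 24 h at 37 °C, 5% CO₂. Compounds at a range of concentrations for 72 h. Then XTT/PMS reagent added for 4 h, with absorbance read at 490 nm (reference 655 nm). IC50 is the concentration giving 50% inhibition of proliferation, mean of at least six experiments.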

[2] = Inhibition of calf brain tubulin polymerization relative to control; set-up: species or system Bos taurus; outline: as §1
Bos taurus [3] = species: Bos taurus; experiment: Inhibition of calf brain tubulin polymerization at 30 uM relative to control; outline: as §1
Bos taurus [4] = species: Bos taurus; experiment: Inhibition of calf brain tubulin polymerization at 40 uM relative to control; outline: as §1

| SMILES | inhibition (Bos taurus [1]) | IC50 (HT-29; Homo sapiens, HT-29, 72 h) [µM] | IC50 (HeLa; Homo sapiens, HeLa, 72 h) [nM] | IC50 (A549; a549) | other results |
| --- | --- | --- | --- | --- | --- |
| COc1ccc(/C(=N\OC(=O)OC(C)(C)C)c2ccc3ccccc3c2)c(OC)c1OC |  | 10 |  |  | IC50 (HT-29; ht-29): > 10 µM |
| COc1cc(/C(=N\OC(=O)OC(C)(C)C)c2ccc3ccccc3c2)cc(OC)c1OC | 15% | 10 |  |  | IC50 (HT-29; ht-29): > 10 µM |
| COc1ccc(C(OC(C)=O)c2ccc3ccccc3c2)c(OC)c1OC (stereo unspecified) | 26% |  | 2700 |  | IC50 (A549; Homo sapiens, A549, 72 h): 10 µM |
| COc1cc(C(OC(C)=O)c2ccc3ccccc3c2)cc(OC)c1OC (stereo unspecified) | 10% and 5% |  |  | 1.2 µM and > 10 µM | IC50 (HeLa; hela): 10000 nM and 3800 nM |
| COc1cc(C(c2ccc3ccccc3c2)n2ccnc2)cc(OC)c1OC (stereo unspecified) | 0% | 10 |  |  | IC50 (HT-29; ht-29): > 10 µM |
| COc1ccc(C(=O)c2cc(OC)c(OC)c(OC)c2)cc1O [PHENSTATIN] |  |  |  |  | IC50 [2]: 2500 nM |
| CN/N=C(/c1cc(OC)c(OC)c(OC)c1)c1ccc2ccccc2c1 |  |  |  |  | inhibition (Bos taurus [3]): 31% |
| COc1ccc(/C(=N\N)c2ccc3ccccc3c2)c(OC)c1OC | 0% |  |  |  |  |
| COc1ccc(C(C)(O)c2ccc3ccccc3c2)c(OC)c1OC (stereo unspecified) | 3% |  | 1000 |  | IC50 (A549; Homo sapiens, A549, 72 h): 10 µM |
| COc1ccc(/C(=N\OC(C)=O)c2ccc3ccccc3c2)c(OC)c1OC | 0% | 10 | 1200 | > 10 µM | IC50 (HT-29; ht-29): > 10 µM; IC50 (A549; Homo sapiens, A549, 72 h): 10 µM |
| COc1cc(/C(=N/NC(C)=O)c2ccc3ccccc3c2)cc(OC)c1OC |  | 10 | 10000 | > 10 µM | IC50 (HT-29; ht-29): > 10 µM; inhibition (Bos taurus [3]): 35%; IC50 (A549; Homo sapiens, A549, 72 h): 10 µM; IC50 (HeLa; hela): > 10000 nM |
| COc1cc(C(=O)c2ccc3ccccc3c2)cc(OC)c1OC |  |  |  | 0.043 µM | IC50 [2]: 1100 nM |
| COc1ccc(C(=O)c2ccc3ccccc3c2)c(OC)c1OC | 0.25% and 4% |  |  | 1.7 µM and > 10 µM | IC50 (HeLa; hela): 4000 nM |
| COc1ccc(/C(=N\NC(C)=O)c2ccc3ccccc3c2)c(OC)c1OC | 0% |  |  |  |  |
| COc1cc(/C(=N/O)c2ccc3ccccc3c2)cc(OC)c1OC |  | 1.8 | 1500 | > 10 µM | inhibition (Bos taurus [3]): 0%; IC50 (A549; Homo sapiens, A549, 72 h): 10 µM |
| COc1ccc(C(O)c2ccc3ccccc3c2)c(OC)c1OC (stereo unspecified) | 0% |  | 10000 | > 10 µM | IC50 (A549; Homo sapiens, A549, 72 h): 10 µM |
| COc1ccc(/C=C\c2cc(OC)c(OC)c(OC)c2)cc1O [COMBRETASTATIN A4] | 100% |  | 2700 |  | IC50 [2]: 3000 nM |
| COc1cc(C(O)c2ccc3ccccc3c2)cc(OC)c1OC (stereo unspecified) |  |  |  |  | inhibition (Bos taurus [4]): 0% |
| COc1ccc(/C(=N/O)c2ccc3ccccc3c2)c(OC)c1OC |  | 1 | 400 | > 10 µM | inhibition (Bos taurus [3]): 0%; IC50 (A549; Homo sapiens, A549, 72 h): 10 µM |
| COc1cc(/C(=N/N)c2ccc3ccccc3c2)cc(OC)c1OC |  | 10 |  |  | inhibition (Bos taurus [3]): 0% |

Continued, in another order:

| inhibition (Bos taurus [1]) | SMILES | IC50 (HT-29; Homo sapiens, HT-29, 72 h) [µM] | IC50 (HeLa; Homo sapiens, HeLa, 72 h) [nM] | IC50 (A549; a549) | other results |
| --- | --- | --- | --- | --- | --- |
| 0% | COc1cc(/C(=N\NC(C)=O)c2ccc3ccccc3c2)cc(OC)c1OC |  |  |  |  |
| 38% | COc1cc(/C(=N/OC(C)=O)c2ccc3ccccc3c2)cc(OC)c1OC | 1 | 1 |  |  |
| 4% | CO/N=C(/c1cc(OC)c(OC)c(OC)c1)c1ccc2ccccc2c1 | 1 |  |  |  |
| 10% | COc1cc(/C(=N\OC(C)=O)c2ccc3ccccc3c2)cc(OC)c1OC |  |  |  |  |
